Activity calls are given as the source filed them. The calls are words filed in the database; no cut-off is given here.

Here are results for 25 molecules from ChEMBL document CHEMBL1156223, “Hydroxy cycloalkyl fused pyridone carboxylic acid M(1) positive allosteric modulators” (Bioorg Med Chem Lett, 2010).

Data set [1] addresses T1, Muscarinic acetylcholine receptor M1 (Homo sapiens) (UniProt P11229).
T1 sequence (whole entry): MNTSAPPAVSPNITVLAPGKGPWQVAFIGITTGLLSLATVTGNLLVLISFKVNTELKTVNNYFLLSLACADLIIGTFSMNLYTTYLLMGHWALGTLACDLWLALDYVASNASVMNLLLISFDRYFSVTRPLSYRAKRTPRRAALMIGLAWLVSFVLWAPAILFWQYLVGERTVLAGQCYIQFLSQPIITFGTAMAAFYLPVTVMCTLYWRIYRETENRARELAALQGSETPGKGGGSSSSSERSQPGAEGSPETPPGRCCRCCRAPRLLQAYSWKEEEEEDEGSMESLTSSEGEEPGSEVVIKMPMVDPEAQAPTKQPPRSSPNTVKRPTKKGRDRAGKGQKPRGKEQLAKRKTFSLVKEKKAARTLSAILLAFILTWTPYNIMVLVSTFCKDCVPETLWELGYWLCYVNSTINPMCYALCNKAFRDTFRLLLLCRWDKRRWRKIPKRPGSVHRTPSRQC
As to the kind of experiment: Agonist activity at human muscarinic M1 receptor expressed in CHO cells assessed as inflection point for increase of EC20 of acetylcholine-induced calcium mobilization by FLIPR assay. In kind it is functional, cell-based. The gist of the method: (§1)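 Potency given as inflection point (IP); percent max is the response to compound plus EC20 acetylcholine relative to the maximal acetylcholine effect. Values averaged from at least two experiments; interassay variability ±30% for IP.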
For orientation: A change in cytosolic calcium serves as a functional read-out for many receptors and channels.

Data set [2] concerns the target T1, Muscarinic acetylcholine receptor M1 (Homo sapiens). The data set can be described thus: Agonist activity at human muscarinic M1 receptor expressed in CHO cells assessed as increase in EC20 of concentration acetylcholine-induced calcium mobilization by FLIPR assay relative to acetylcholine. In kind it is functional, cell-based. In outline: as §1
The nature of data set [3]: Ratio of drug levell in brain to plasma in Sprague-Dawley rat at 10 mg/kg, po.
Data set [4] can be described thus: Apparent permeability of the compound. The conditions noted are these: not told.
In a further data set the test system is Brain. The data set can be described thus: Drug level in Sprague-Dawley rat brain at 10 mg/kg, po. The note with it: read-out: Drug uptake, in vivo.
In another data set the test system is Plasma. As to the kind of experiment: Drug levell in Sprague-Dawley rat plasma at 10 mg/kg, po. The conditions noted are these: read-out: Cp, in vivo.
In another data set the test system is Cerebrospinal fluid. The data set can be described thus: Drug level in Sprague-Dawley rat CSF at 10 mg/kg, po. The conditions noted are these: read-out: Drug uptake, in vivo.
The next data set deals with Mus musculus. As to the kind of experiment: Inhibition of scopolamine-induced memory impairment in ip dosed mouse relative to control. In kind it is functional, organism-based. The gist of the method:
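Mouse contextual fear conditioning (episodic memory model): scopolamine given before exposure to a novel environment to block the new association. Test compound dosed ip at three doses; reversal judged against scopolamine-alone mice. Plasma levels sampled at the 3 mpk dose.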

For `O=C(O)c1cn(Cc2ccc(-c3cccc(Cl)c3)cc2)c2c(c1=O)C(O)CCC2` (stereo not drawn), the Activity in data set [1] was 340 nM.

Take `COc1ccc(-c2ccc(Cn3cc(C(=O)O)c(=O)c4c3CCCC4O)cc2)cn1` (stereo not drawn): the Activity in data set [1] came out at 320 nM.

With `O=C(O)c1cn(Cc2ccc(-c3ccc(Cl)cc3)cc2)c2c(c1=O)C(O)CCC2` (stereo not drawn), in data set [1], the Activity came to 340 nM.

With `Nc1ccc(-c2ccc(Cn3cc(C(=O)O)c(=O)c4c3CCCC4O)cc2)cn1` (stereo not drawn), in data set [1], the Activity came out at 2420 nM.

On to `O=C(O)c1cn(Cc2ccc(-n3ccnc3)cc2)c2c(c1=O)C(O)CCC2` (stereo not drawn), for which the Activity in data set [1] is 2500 nM.

With `O=C(O)c1cn(Cc2ccc(-c3ccccc3)cc2)c2c(c1=O)CCCC2O` (stereo not drawn), the Activity in data set [1] amounted to 8190 nM; in data set [2] it was 59%.

Regarding `O=C(O)c1cn(Cc2ccc(-c3ccccc3)cc2)c2ccccc2c1=O`, the values for the Activity in data set [1] and in data set [2] were 212 nM and 92%, respectively.

As for `O=C(O)c1cn(Cc2ccc(-c3ccc(F)cc3)cn2)c2c(c1=O)C(O)CCC2` (stereo not drawn), the Activity in data set [1] is 1100 nM.

`O=C(O)c1cn(Cc2ccc(-c3ccccc3)cc2)c2c(c1=O)CCC2`: the Activity in data set [1] stood at 810 nM; in data set [2], 99%.

For `O=C(O)c1cn(Cc2ccc(-c3ccsc3)cc2)c2c(c1=O)C(O)CCC2` (stereo not drawn), in data set [1], the Activity came out at 2640 nM.

For `O=C(O)c1cn(Cc2ccc(-c3ccoc3)cc2)c2c(c1=O)C(O)CCC2` (stereo not drawn), the Activity in data set [1] is 750 nM.

In the case of `O=C(O)c1cn(Cc2ccc(-n3cccn3)cc2)c2c(c1=O)C(O)CCC2` (stereo not drawn), the Activity in data set [1] turned out to be 1370 nM.

`O=C(O)c1cn(Cc2ccc(-c3ccccc3)cc2)c2c(c1=O)CCCC2`: the Activity in data set [1] is 751 nM; in data set [2] it was 91%.

Regarding `Cn1cc(-c2ccc(Cn3cc(C(=O)O)c(=O)c4c3CCCC4O)cc2)cn1` (stereo not drawn), the Activity in data set [1] was determined as 908 nM. In addition, the Kp in data set [3] is 0.01. The apparent permeability (Papp) in data set [4] came to 19 ×10⁻⁶ cm/s. Moreover, the concentration came to 368 nM in the data set on Brain, 26.7 µM in the data set on Plasma and 110 nM in the data set on Cerebrospinal fluid.

`O=C(O)c1cn(Cc2ccc(-c3ccccc3Cl)cc2)c2c(c1=O)C(O)CCC2` (stereo not drawn): in data set [1], the Activity is 1400 nM.

Consider `O=C(O)c1cn(Cc2ccc(-c3ccccc3)cc2)c2c(c1=O)C(O)CCC2` (stereo not drawn), for which the inhibition result with Mus musculus was “Active”. Besides, in data set [2], the Activity turned out to be 99%.

With `O=C(O)c1cn(Cc2ccc(-c3ccccc3)cc2)c2c(c1=O)CCCC2=O`, the Activity in data set [1] came to 4890 nM; in data set [2] it was 70%.

For `O=C(O)c1cn(Cc2ccc(-c3ccccc3)cc2)c2c(c1=O)C(=O)CCC2`, the Activity in data set [1] was 800 nM; in data set [2], 94%.

Turning to `COc1ccccc1-c1ccc(Cn2cc(C(=O)O)c(=O)c3c2CCCC3O)cc1` (stereo not drawn), the Activity in data set [1] came to 3100 nM.

Turning to `Nc1cccc(-c2ccc(Cn3cc(C(=O)O)c(=O)c4c3CCCC4O)nc2)c1` (stereo not drawn), the Activity in data set [1] came out at 420 nM.

Take `COC1CCCc2c1c(=O)c(C(=O)O)cn2Cc1ccc(-c2ccccc2)cc1` (stereo not drawn): the Activity in data set [1] was determined as 1100 nM; in data set [2], 90%.

Take `COc1cccc(-c2ccc(Cn3cc(C(=O)O)c(=O)c4c3CCCC4O)cc2)c1` (stereo not drawn): in data set [1], the Activity is 410 nM.

Take `COc1ccc(-c2ccc(Cn3cc(C(=O)O)c(=O)c4c3CCCC4O)cc2)cc1` (stereo not drawn): in data set [1], the Activity is 1390 nM.

With `CN(C)c1ccc(-c2ccc(Cn3cc(C(=O)O)c(=O)c4c3CCCC4O)cc2)cn1` (stereo not drawn), the Activity in data set [1] stood at 1100 nM.

In the case of `O=C(O)c1cn(Cc2ccc(-c3ccc(F)nc3)cc2)c2c(c1=O)C(O)CCC2` (stereo not drawn), the Activity in data set [1] was 14800 nM.

A word on the Kp: it is the ratio of the level in a tissue or fluid to that in plasma or blood. The term Papp denotes the rate of passage across a membrane or cell layer, normalised by area and donor concentration.
